Measured values reported in ChEMBL document CHEMBL5550111, “Design, synthesis and biological evaluation of aryloxy thiophosphoramidate triesters of anticancer nucleoside analogues” (Bioorg Med Chem, 2024).

Assays:
HT-29 = assay: Cytotoxicity against human HT-29 cells assessed as inhibition of cell viability incubated for 72 hrs by MTS assay; type: functional, cell-based; details: HT-29, 72 h
Procedure, shortened: (§1)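 Cells seeded at 0.5 to 100 × 10^3 per well the day before treatment, then exposed for 72 h to 9 serial concentrations (3.16-fold dilutions, top 198 μM), in duplicate. MTS added for a final 4 h at 37 °C and absorbance read. IC50 is the concentration giving 50% loss of viability. MI% is the maximum inhibition over the tested range.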

[1] = Cytotoxicity against human ACHN-luc2 cells assessed as inhibition of cell viability incubated for 72 hrs by MTS assay; type: functional, cell-based; details: ACHN-luc2, 72 h; procedure, shortened: as §1
HepG2 = assay: Cytotoxicity against human HepG2 cells assessed as maximum inhibition of cell viability upto 198 uM incubated for 72 hrs by MTS assay relative to control; type: functional; details: up to 198 µM
Procedure, shortened: (§2)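 Cells seeded at 0.5 to 100 × 10^3 per well the day before drug addition, then exposed to compound for 72 h. MTS added afterwards, with a further 4 h at 37 °C, and absorbance read. Tested in duplicate at 9 serial 3.16-fold dilutions, top concentration 198 μM. MI% is the maximum inhibition of viability across the tested range.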

PANC-1 = assay: Cytotoxicity against human PANC-1 cells assessed as inhibition of cell viability incubated for 72 hrs by MTS assay; type: functional, cell-based; details: PANC-1, 72 h; procedure, shortened: as §1
RL [2] = assay: Cytotoxicity against human RL cells assessed as inhibition of cell viability incubated for 72 hrs by MTS assay; type: functional, cell-based; procedure, shortened: as §1
5637 = assay: Cytotoxicity against human 5637 cells assessed as maximum inhibition of cell viability upto 198 uM incubated for 72 hrs by MTS assay relative to control; type: functional; details: up to 198 µM; procedure, shortened: as §2
KG-1 = assay: Cytotoxicity against human KG-1 cells assessed as maximum inhibition of cell viability upto 198 uM incubated for 72 hrs by MTS assay relative to control; type: functional; details: up to 198 µM; procedure, shortened: as §2
[3] = Cytotoxicity against human T24/83 cells assessed as maximum inhibition of cell viability upto 198 uM incubated for 72 hrs by MTS assay relative to control; type: functional; details: up to 198 µM; procedure, shortened: as §2
A2780 = assay: Cytotoxicity against human A2780 cells assessed as inhibition of cell viability incubated for 72 hrs by MTS assay; type: functional, cell-based; details: A2780, 72 h; procedure, shortened: as §1
MIA PaCa-2 [4] = assay: Cytotoxicity against human MIA PaCa-2 cells assessed as inhibition of cell viability incubated for 72 hrs by MTS assay; type: functional, cell-based; details: MIA PaCa-2, 72 h; procedure, shortened: as §1
CAKI-2 [5] = assay: Cytotoxicity against human CAKI-2 cells assessed as maximum inhibition of cell viability upto 198 uM incubated for 72 hrs by MTS assay relative to control; type: functional; details: up to 198 µM; procedure, shortened: as §2
A498 [6] = assay: Cytotoxicity against human A498 cells assessed as maximum inhibition of cell viability upto 198 uM incubated for 72 hrs by MTS assay relative to control; type: functional; details: up to 198 µM; procedure, shortened: as §2
RT112/84 [7] = assay: Cytotoxicity against human RT112/84 cells assessed as maximum inhibition of cell viability upto 198 uM incubated for 72 hrs by MTS assay relative to control; type: functional; details: up to 198 µM; procedure, shortened: as §2
COLO 205 [8] = assay: Cytotoxicity against human COLO 205 cells assessed as inhibition of cell viability incubated for 72 hrs by MTS assay; type: functional, cell-based; details: COLO 205, 72 h; procedure, shortened: as §1
CAKI-2 [9] = assay: Cytotoxicity against human CAKI-2 cells assessed as inhibition of cell viability incubated for 72 hrs by MTS assay; type: functional, cell-based; details: CAKI-2, 72 h; procedure, shortened: as §1
OVCAR-3 = assay: Cytotoxicity against human OVCAR-3 cells assessed as inhibition of cell viability incubated for 72 hrs by MTS assay; type: functional, cell-based; details: OVCAR-3, 72 h; procedure, shortened: as §1
A498 [10] = assay: Cytotoxicity against human A498 cells assessed as inhibition of cell viability incubated for 72 hrs by MTS assay; type: functional, cell-based; details: A498, 72 h; procedure, shortened: as §1
SK-MES-1 = assay: Cytotoxicity against human SK-MES-1 cells assessed as maximum inhibition of cell viability upto 198 uM incubated for 72 hrs by MTS assay relative to control; type: functional; details: up to 198 µM; procedure, shortened: as §2
RT112/84 [11] = assay: Cytotoxicity against human RT112/84 cells assessed as inhibition of cell viability incubated for 72 hrs by MTS assay; type: functional, cell-based; details: RT112/84, 72 h; procedure, shortened: as §1
RL [12] = assay: Cytotoxicity against human RL cells assessed as maximum inhibition of cell viability upto 198 uM incubated for 72 hrs by MTS assay relative to control; type: functional; details: up to 198 µM; procedure, shortened: as §2
MIA PaCa-2 [13] = assay: Cytotoxicity against human MIA PaCa-2 cells assessed as maximum inhibition of cell viability upto 198 uM incubated for 72 hrs by MTS assay relative to control; type: functional; details: up to 198 µM; procedure, shortened: as §2
PC-3 = assay: Cytotoxicity against human PC-3 cells assessed as maximum inhibition of cell viability upto 198 uM incubated for 72 hrs by MTS assay relative to control; type: functional; details: up to 198 µM; procedure, shortened: as §2
NCI-H1975 = assay: Cytotoxicity against human NCI-H1975 cells assessed as maximum inhibition of cell viability upto 198 uM incubated for 72 hrs by MTS assay relative to control; type: functional; details: up to 198 µM; procedure, shortened: as §2
COLO 205 [14] = assay: Cytotoxicity against human COLO 205 cells assessed as maximum inhibition of cell viability upto 198 uM incubated for 72 hrs by MTS assay relative to control; type: functional; details: up to 198 µM; procedure, shortened: as §2

## CC(=O)O[C@H]1C(=O)[C@@]2(C)[C@H]([C@H](OC(=O)c3ccccc3)[C@]3(O)C[C@H](OC(=O)[C@H](O)[C@@H](NC(=O)c4ccccc4)c4ccccc4)C(C)=C1C3(C)C)[C@]1(OC(C)=O)CO[C@@H]1C[C@@H]2O [PACLITAXEL]
HT-29
  IC50: 30 nM
[1]
  IC50: 20 nM
HepG2
  Imax: 54%
PANC-1
  IC50: 3 nM
RL [2]
  IC50: 7 nM
5637
  Imax: 95%
KG-1
  Imax: 79%
[3]
  Imax: 97%
A2780
  IC50: 8 nM
MIA PaCa-2 [4]
  IC50: 3 nM
CAKI-2 [5]
  Imax: 78%
A498 [6]
  Imax: 74%
RT112/84 [7]
  Imax: 77%
COLO 205 [8]
  IC50: 10 nM
CAKI-2 [9]
  IC50: 10 nM
OVCAR-3
  IC50: 4 nM
A498 [10]
  IC50: 20 nM
SK-MES-1
  Imax: 77%
RT112/84 [11]
  IC50: 10 nM
RL [12]
  Imax: 63%
MIA PaCa-2 [13]
  Imax: 83%
PC-3
  Imax: 62%
NCI-H1975
  Imax: 75%
COLO 205 [14]
  Imax: 90%
